Reference: ChEMBL document CHEMBL1165965, “Synthesis and structure-activity relationships of 1,2,3,4-tetrahydropyrido[2,3-b]pyrazines as potent and selective inhibitors of the anaplastic lymphoma kinase” (Bioorg Med Chem, 2010)

How the values were obtained:
[1] = target: Mitogen-activated protein kinase kinase kinase kinase 4 (Homo sapiens) (UniProt O95819); experiment: Inhibition of MAP4K4 at 1 uM
Summary of the method: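 Single-concentration screen on the Ambit KINOMEscan platform, run against a panel of 250–400 kinases. Per-kinase inhibition was also summarized as S(90), the fraction of kinases inhibited by more than 90%.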

[2] = target: Cyclin-dependent kinase 14 (Homo sapiens) (UniProt O94921); experiment: Inhibition of PFTK1 at 1 uM
[3] = target: T1, cGMP-dependent protein kinase 2 (Homo sapiens) (UniProt Q13237); experiment: Inhibition of PRKG2 at 1 uM
T1 sequence (whole entry): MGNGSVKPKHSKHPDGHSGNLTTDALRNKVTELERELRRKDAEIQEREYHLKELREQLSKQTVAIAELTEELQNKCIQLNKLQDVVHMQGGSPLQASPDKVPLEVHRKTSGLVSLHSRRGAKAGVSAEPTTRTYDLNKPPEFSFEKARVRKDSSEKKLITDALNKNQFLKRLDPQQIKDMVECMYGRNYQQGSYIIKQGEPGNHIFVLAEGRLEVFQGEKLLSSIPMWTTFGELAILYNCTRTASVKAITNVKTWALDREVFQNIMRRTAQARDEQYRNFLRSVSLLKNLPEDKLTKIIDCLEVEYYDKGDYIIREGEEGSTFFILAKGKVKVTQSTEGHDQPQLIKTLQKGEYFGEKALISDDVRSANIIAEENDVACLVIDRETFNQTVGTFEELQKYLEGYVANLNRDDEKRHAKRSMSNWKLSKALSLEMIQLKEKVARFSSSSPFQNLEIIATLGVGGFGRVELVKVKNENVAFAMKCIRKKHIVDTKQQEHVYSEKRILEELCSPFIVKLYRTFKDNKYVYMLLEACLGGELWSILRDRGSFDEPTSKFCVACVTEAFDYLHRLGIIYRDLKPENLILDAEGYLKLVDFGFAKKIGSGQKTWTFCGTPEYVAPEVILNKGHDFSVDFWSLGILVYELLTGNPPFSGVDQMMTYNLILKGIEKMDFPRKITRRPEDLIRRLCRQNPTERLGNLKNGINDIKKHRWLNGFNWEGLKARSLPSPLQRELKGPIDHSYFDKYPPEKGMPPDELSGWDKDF

[4] = target: Serine/threonine-protein kinase SIK2 (Homo sapiens) (UniProt Q9H0K1); experiment: Inhibition of SIK2 at 1 uM
[5] = target: SRSF protein kinase 3 (Homo sapiens) (UniProt Q9UPE1); experiment: Inhibition of SRPK3 at 1 uM
[6] = target: Wee1-like protein kinase 2 (Homo sapiens) (UniProt P0C1S8); experiment: Inhibition of WEE2 at 1 uM
[7] = target: T2, Tyrosine-protein kinase ZAP-70 (Homo sapiens) (UniProt P43403); experiment: Inhibition of ZAP70 at 1 uM
T2 sequence (whole entry): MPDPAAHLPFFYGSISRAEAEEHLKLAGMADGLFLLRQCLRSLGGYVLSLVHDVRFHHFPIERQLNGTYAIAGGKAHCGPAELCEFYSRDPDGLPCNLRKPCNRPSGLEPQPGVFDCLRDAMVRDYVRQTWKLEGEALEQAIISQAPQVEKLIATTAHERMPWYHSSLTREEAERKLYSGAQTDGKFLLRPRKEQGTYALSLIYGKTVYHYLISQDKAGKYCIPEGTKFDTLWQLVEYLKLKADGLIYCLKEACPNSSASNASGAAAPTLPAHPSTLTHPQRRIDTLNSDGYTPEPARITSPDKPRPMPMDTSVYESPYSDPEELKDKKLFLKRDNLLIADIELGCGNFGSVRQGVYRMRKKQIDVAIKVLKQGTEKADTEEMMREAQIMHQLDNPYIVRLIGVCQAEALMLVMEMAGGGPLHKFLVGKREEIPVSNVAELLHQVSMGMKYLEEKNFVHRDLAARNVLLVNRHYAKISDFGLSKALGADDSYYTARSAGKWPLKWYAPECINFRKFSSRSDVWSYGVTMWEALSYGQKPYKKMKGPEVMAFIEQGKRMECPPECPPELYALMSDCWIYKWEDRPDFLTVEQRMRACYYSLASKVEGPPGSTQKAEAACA

[8] = tested on: Serine/threonine-protein kinase B-raf (Homo sapiens), P15056 [V600E]; experiment: Inhibition of BRAF V600E mutant at 1 uM
Summary of the method: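 Ambit KINOMEscan screen at a single concentration across a 250–400 kinase panel, recorded as percent inhibition. Selectivity was expressed as S(90), the fraction of kinases inhibited >90%.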

[9] = target: Ephrin type-A receptor 4 (Homo sapiens) (UniProt P54764); experiment: Inhibition of EPHA4 at 1 uM
Summary of the method: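 Single-concentration screen using Ambit Bioscience KINOMEscan technology across a panel of 250–400 kinases. Per-kinase inhibition from this screen was summarized as S(90), the fraction of kinases inhibited by more than 90%.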

[10] = target: T3, Ephrin type-B receptor 6 (Homo sapiens) (UniProt O15197); experiment: Inhibition of EPHB6 at 1 uM
T3 sequence (whole entry): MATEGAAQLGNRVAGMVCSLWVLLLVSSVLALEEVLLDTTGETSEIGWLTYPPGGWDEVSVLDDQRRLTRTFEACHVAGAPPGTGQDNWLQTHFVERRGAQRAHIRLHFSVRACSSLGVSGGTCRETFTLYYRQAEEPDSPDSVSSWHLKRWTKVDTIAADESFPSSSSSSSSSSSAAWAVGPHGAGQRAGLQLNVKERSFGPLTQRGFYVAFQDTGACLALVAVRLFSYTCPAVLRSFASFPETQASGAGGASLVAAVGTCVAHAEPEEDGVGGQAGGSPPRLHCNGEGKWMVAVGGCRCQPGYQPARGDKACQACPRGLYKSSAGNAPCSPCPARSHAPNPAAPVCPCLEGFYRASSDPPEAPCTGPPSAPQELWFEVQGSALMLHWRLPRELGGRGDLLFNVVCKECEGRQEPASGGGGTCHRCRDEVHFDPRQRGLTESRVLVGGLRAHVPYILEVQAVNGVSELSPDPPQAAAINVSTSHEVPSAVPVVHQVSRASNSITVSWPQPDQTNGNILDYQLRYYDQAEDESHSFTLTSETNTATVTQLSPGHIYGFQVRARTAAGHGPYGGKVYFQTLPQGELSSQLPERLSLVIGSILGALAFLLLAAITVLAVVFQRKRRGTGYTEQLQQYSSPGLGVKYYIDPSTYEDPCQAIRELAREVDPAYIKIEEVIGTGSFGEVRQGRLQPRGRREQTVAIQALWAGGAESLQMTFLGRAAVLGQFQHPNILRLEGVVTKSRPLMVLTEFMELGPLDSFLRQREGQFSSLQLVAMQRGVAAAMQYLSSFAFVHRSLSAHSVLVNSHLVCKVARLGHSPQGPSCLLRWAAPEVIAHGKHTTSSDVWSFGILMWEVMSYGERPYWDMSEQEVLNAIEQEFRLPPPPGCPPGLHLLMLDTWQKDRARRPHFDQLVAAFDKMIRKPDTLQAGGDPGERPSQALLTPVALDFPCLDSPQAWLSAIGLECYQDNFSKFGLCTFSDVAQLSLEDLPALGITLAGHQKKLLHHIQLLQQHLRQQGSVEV

Cyclin-dependent kinase 14 (Homo sapiens), sequence (O94921 whole entry): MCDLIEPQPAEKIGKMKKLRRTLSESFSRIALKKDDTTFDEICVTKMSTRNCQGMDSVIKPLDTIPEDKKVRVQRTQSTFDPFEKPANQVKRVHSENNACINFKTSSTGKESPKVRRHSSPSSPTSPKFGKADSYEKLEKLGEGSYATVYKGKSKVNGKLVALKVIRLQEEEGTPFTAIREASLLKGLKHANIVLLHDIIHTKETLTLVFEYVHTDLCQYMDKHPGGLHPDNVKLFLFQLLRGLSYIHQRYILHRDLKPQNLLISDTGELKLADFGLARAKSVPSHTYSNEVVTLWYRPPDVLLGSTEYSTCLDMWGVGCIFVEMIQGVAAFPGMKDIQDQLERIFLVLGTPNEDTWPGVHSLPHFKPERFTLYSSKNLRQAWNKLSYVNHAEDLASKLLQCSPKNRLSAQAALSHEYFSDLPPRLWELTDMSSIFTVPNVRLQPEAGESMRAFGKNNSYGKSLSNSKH
Serine/threonine-protein kinase B-raf (Homo sapiens), P15056 [V600E], sequence (P15056 whole entry V600E): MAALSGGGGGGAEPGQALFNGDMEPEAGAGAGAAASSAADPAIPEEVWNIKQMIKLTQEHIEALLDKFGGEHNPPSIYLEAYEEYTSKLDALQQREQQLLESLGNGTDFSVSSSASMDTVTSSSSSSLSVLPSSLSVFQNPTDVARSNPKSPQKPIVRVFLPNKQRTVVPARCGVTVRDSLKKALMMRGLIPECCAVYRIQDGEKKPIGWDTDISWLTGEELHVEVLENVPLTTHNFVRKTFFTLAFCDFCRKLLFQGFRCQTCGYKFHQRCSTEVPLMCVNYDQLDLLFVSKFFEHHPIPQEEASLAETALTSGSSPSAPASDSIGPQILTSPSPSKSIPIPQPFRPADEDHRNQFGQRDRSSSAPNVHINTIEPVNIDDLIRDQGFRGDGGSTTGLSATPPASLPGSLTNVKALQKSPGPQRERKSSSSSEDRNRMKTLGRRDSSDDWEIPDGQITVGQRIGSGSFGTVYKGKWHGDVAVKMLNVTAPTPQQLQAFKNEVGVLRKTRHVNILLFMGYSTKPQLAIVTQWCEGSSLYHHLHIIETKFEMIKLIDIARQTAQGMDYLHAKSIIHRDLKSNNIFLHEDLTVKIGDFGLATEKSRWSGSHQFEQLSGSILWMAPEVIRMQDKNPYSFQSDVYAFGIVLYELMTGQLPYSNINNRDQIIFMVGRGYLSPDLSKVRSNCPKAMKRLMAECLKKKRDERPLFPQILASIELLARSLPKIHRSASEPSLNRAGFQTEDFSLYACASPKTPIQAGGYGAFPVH
Serine/threonine-protein kinase SIK2 (Homo sapiens), sequence (Q9H0K1 whole entry, looked up): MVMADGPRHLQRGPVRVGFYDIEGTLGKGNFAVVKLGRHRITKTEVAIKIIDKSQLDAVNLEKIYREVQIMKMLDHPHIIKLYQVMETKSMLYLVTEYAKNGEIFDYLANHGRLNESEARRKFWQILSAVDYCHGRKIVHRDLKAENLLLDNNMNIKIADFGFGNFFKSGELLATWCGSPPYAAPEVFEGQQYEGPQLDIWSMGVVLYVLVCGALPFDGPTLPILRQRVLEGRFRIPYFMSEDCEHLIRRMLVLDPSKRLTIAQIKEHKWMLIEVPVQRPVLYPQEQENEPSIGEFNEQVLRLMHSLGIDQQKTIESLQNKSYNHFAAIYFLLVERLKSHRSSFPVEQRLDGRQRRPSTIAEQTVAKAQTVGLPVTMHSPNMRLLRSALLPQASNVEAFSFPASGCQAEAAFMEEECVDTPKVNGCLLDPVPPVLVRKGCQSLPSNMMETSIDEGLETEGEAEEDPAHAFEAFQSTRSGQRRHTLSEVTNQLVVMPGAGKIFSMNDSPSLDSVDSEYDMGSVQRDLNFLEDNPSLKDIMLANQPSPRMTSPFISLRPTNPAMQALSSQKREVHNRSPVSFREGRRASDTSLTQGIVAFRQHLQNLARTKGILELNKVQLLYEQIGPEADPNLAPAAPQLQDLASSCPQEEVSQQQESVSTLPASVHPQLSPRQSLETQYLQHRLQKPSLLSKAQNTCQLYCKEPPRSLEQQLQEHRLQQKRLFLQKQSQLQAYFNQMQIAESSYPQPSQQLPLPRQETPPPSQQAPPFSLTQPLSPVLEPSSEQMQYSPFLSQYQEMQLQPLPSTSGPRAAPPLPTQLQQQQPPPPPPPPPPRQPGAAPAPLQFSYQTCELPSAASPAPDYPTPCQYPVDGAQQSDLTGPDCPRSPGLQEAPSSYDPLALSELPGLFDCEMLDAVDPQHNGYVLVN
Mitogen-activated protein kinase kinase kinase kinase 4 (Homo sapiens), sequence (O95819 2-1239 limits assumed): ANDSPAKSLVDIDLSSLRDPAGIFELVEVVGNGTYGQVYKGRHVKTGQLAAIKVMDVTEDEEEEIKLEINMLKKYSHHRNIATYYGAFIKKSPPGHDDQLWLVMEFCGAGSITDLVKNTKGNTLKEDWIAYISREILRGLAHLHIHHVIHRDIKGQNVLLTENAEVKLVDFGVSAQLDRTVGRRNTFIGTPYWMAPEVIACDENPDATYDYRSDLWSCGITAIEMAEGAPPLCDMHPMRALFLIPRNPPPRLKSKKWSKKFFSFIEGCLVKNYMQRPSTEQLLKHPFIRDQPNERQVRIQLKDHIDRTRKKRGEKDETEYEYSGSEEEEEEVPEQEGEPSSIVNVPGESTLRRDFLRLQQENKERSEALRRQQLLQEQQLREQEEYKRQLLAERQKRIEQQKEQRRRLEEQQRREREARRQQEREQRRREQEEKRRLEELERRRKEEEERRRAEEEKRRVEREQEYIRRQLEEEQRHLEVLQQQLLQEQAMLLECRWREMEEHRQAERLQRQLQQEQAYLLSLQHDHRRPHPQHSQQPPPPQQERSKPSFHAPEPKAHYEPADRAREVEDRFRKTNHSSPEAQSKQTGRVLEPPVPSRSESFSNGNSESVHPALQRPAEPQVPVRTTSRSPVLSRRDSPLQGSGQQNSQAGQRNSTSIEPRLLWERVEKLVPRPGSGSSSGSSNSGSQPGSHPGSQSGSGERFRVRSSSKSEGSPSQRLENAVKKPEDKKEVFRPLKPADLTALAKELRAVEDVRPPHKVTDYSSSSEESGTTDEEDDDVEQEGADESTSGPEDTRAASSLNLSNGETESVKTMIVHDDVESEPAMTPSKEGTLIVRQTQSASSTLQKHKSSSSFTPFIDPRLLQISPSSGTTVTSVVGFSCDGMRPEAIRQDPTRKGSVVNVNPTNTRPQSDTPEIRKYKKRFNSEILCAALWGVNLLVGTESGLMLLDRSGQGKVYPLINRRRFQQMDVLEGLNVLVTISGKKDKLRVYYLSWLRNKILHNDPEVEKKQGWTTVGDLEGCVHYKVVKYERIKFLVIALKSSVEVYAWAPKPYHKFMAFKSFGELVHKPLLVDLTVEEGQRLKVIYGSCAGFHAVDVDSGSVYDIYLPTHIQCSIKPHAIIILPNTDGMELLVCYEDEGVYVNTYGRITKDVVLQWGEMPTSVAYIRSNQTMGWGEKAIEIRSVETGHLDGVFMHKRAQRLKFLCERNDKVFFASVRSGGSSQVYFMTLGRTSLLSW
Ephrin type-A receptor 4 (Homo sapiens), sequence (P54764 whole entry): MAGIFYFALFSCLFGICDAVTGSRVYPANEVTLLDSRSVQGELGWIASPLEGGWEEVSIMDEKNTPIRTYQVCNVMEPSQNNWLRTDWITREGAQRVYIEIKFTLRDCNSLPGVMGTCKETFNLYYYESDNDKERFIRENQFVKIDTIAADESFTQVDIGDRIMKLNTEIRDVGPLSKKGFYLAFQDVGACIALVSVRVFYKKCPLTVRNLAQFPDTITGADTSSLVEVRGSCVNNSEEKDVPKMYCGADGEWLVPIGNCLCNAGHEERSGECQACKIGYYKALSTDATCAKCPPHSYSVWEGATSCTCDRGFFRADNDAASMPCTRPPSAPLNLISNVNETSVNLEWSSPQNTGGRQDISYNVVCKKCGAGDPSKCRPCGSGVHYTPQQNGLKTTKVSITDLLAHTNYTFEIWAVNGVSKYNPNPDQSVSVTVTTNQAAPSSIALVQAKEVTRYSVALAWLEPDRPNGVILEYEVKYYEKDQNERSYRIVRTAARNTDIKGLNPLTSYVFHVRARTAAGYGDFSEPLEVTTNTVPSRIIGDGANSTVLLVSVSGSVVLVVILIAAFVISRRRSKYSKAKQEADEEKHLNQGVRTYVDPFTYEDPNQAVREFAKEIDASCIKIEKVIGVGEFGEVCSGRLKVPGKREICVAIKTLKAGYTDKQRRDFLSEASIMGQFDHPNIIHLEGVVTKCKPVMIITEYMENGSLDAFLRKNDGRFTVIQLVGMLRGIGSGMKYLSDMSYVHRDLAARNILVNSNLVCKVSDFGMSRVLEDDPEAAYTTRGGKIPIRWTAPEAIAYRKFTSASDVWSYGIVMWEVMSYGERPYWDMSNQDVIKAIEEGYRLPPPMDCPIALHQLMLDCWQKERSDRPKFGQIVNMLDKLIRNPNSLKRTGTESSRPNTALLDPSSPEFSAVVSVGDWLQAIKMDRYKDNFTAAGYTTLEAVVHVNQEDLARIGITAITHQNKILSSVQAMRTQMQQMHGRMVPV
Wee1-like protein kinase 2 (Homo sapiens), sequence (P0C1S8 whole entry, looked up): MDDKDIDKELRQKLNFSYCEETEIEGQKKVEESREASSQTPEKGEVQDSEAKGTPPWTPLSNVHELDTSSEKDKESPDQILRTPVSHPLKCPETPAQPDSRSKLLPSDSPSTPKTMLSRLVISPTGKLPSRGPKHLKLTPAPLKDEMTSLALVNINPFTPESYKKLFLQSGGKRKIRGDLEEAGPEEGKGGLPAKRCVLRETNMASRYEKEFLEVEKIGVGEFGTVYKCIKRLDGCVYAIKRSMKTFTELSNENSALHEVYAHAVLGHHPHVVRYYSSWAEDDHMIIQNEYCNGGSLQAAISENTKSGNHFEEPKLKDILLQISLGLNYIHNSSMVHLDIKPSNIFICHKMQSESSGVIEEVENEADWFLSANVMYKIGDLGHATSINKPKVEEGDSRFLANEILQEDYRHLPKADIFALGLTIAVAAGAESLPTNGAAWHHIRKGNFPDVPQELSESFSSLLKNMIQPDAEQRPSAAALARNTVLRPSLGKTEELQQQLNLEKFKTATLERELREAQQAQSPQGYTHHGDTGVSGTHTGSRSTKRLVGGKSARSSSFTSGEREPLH

Compound	inhibition [1]	inhibition [2]	inhibition [3]	inhibition [4]	inhibition [5]	inhibition [6]	inhibition [7]	inhibition [8]	inhibition [9]	inhibition [10]
CN1CCN(c2ccc(-c3cnc4c(c3)N(Cc3cc(F)ccc3F)CCN4)cn2)CC1	< 50%	< 50%	< 50%	< 50%	< 50%	< 50%	< 50%	< 50%	< 50%	68%
CC(=O)N1CCN(c2cc(-c3cnc4c(c3)N(Cc3cc(Cl)ccc3C(F)(F)F)CCN4)ccn2)CC1	< 50%	< 50%	< 50%	< 50%	< 50%	< 50%	< 50%	< 50%	< 50%	92%
CN1CCN(c2ccc(-c3cnc4c(c3)N(Cc3c(F)ccc(F)c3Cl)CCN4)cn2)CC1	76%	< 50%	< 50%	< 50%	< 50%	< 50%	< 50%	< 50%	< 50%	95%
FC(F)(F)c1ccc(Cl)cc1CN1CCNc2ncc(-c3ccnc(N4CCNCC4)c3)cc21	< 50%	< 50%	< 50%	75%	< 50%	< 50%	< 50%	< 50%	< 50%	97%
CN1CCN(c2ccc(-c3cnc4c(c3)N(Cc3cc(Cl)ccc3Cl)CCN4)cn2)CC1	< 50%	< 50%	< 50%	< 50%	< 50%	< 50%	< 50%	< 50%	< 50%	76%
O=C(c1ccc(-c2cnc3c(c2)N(Cc2cc(Cl)ccc2C(F)(F)F)CCN3)cc1)N1CCC(N2CCCC2)CC1	< 50%		< 50%	< 50%			< 50%	< 50%	< 50%	
O=C(O)c1ccc(-c2cnc3c(c2)N(Cc2cc(Cl)ccc2C(F)(F)F)CCN3)cc1	< 50%		< 50%				< 50%	< 50%	< 50%	
CN1CCN(c2ccc(-c3cnc4c(c3)N(Cc3cc(Cl)ccc3C(F)(F)F)CCN4)cn2)CC1	< 50%	< 50%	< 50%	< 50%	< 50%	< 50%	< 50%	< 50%	< 50%	89%
O=C(c1ccc(-c2cnc3c(c2)N(Cc2cc(Cl)ccc2C(F)(F)F)CCN3)cc1)N1CCCCC1	< 50%		< 50%				< 50%	< 50%	< 50%	
COC1CCN(C(=O)c2ccc(-c3cnc4c(c3)N(Cc3cc(Cl)ccc3C(F)(F)F)CCN4)cc2)CC1	< 50%		< 50%	< 50%			< 50%	< 50%	< 50%	
